# The source made the active and inactive calls. No cut-off for these calls is given here.
# Columns and labels:
# [1] = tested on: Mus musculus; test: (§1) Induction of M2 polarization in C57BL/6J mouse model of MOG (35 to 55 residues)/pertussis toxin/complete Freund's adjuvant-induced experimental allergic encephalomyelitis assessed as CD206 level in draining lymph nodes at 200 mg/kg, ig administered daily starting from 7 days post-immunization measured after 13 to 19 days post-immunization by flow cytometry analysis (reference value: 6.5%); format: functional
# Summary of the method: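 MOG35-55/CFA EAE mice were dosed daily in saline from day 7 and sampled between days 13 and 19. Cells came from spleen and dLN by mechanical dissociation and from CNS by collagenase IV/Percoll. They were stained for F4/80 with CD206 (M2) or CD86 (M1), and each was read by flow cytometry as a percentage of total F4/80+ macrophages.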
# [2] = biological target: RAC-alpha serine/threonine-protein kinase (Mus musculus) (UniProt P31750); test: Stimulation of AKT phosphorylation at 473 residue in mouse RAW264.7 cells at 300 nM measured after 4 to 24 hrs by Western blot analysis; format: cell-based
# Chain of RAC-alpha serine/threonine-protein kinase (Mus musculus) (P31750 whole entry): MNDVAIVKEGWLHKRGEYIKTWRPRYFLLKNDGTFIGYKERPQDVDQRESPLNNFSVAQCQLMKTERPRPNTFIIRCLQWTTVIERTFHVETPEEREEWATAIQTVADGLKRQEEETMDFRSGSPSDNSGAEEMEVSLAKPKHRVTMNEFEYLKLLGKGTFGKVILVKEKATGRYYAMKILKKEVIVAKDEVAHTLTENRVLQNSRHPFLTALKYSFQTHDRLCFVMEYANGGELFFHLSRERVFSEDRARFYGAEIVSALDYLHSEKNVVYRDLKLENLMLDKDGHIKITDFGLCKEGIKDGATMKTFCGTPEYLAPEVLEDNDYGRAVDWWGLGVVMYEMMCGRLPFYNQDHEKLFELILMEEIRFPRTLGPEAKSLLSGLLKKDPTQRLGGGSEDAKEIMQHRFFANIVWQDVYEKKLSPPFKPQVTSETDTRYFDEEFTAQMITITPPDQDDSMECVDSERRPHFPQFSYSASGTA
# Summary of the method: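 Cell lysates separated by SDS-PAGE, transferred to PVDF and probed for Akt, p-Akt(308), p-Akt(473), Stat3, p-Stat3(Y705), Stat6 and p-Stat6; ECL detection, GAPDH as loading control.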
# [3] = tested on: Mus musculus; test: as §1, with “Antiinflammatory activity” for “Induction of M2 polarization”, “TH17 cell population in spinal cord by measuring IL17” for “CD206”, “level” for “level in draining lymph nodes”, “14” for “13”, “21” for “19”, “7.7%)” for “6.5%)”; format: functional
# Summary of the method: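 EAE induced with MOG35-55 (2 mg/ml in PBS) emulsified in CFA containing 4 mg/ml heat-killed M. tuberculosis H37Ra, injected s.c. into the neck and both hindlegs. Drug in saline daily from day 7. Between days 13 and 19, CNS mononuclear cells were taken by collagenase IV digestion and a 70%/30% Percoll gradient. Cells were restimulated 5 h with brefeldin A 2 µg/ml, PMA 0.1 µg/ml and ionomycin 0.5 µg/ml, stained for surface CD4, fixed and permeabilised, then stained intracellularly for IFN-γ/IL-17A. Analysed by flow cytometry; n=4 mice per group.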
# [4] = tested on: RAW264.7; test: Modulation of M2 polarization in mouse RAW264.7 cells assessed as up regulation of PPARGC1A mRNA expression at 300 nM measured after 24 hrs by qRT-PCR analysis; format: functional, cell-based
# [5] = AUC (0 to infinity) in Sprague-Dawley rat at 10 mg/kg, iv administered as single dose by LC/MS analysis; format: ADME, organism-based; set-up: dose 10 mg/kg, time infinity, route intravenous; settings: in vivo
# Summary of the method: (§2)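 Single dose in rats; venous blood (100 µL) drawn at 0, 0.5, 1, 2, 4, 8 and 12 h, plasma separated by centrifugation and held at -20 °C. Compound measured by LC/MS; Cmax, Tmax, t1/2 and AUC derived from the concentration–time data.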
# [6] = tested on: BMDM; test: Modulation of M2 polarization in C57BL/6J mouse BMDM cells assessed as up regulation of Fizz1 mRNA expression at 300 nM measured after 24 hrs by qRT-PCR analysis; format: functional, cell-based
# Summary of the method: (§3)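 BMDMs treated 24 h with 300 nM compound at 37 °C, 5% CO2. Trizol RNA extraction, then qRT-PCR for Arg1, Mrc1 and Fizz1 mRNA. Mean ± SEM.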
# [7] = tested on: BMDM; test: Modulation of M2 polarization in C57BL/6J mouse BMDM cells assessed as up regulation of Arg1 mRNA expression at 300 nM measured after 24 hrs by qRT-PCR analysis; format: functional, cell-based; summary of the method: as §3
# [8] = Tmax in Sprague-Dawley rat at 50 mg/kg, po administered as single dose via gavage by LC/MS analysis; format: ADME, organism-based; settings: in vivo
# Summary of the method: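 Single dose given to rats. Venous blood (100 µL) drawn at 0, 0.5, 1, 2, 4, 8 and 12 h. Plasma separated by centrifugation and stored at -20 °C, then compound measured by LC/MS. Cmax, Tmax, t1/2 and AUC derived from the concentration-time data.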
# [9] = tested on: BMDM; test: Modulation of M2 polarization in C57BL/6J mouse BMDM cells assessed as up regulation of CD206 expression at 300 nM measured after 24 hrs by FACS analysis; format: functional, cell-based
# Summary of the method: (§4)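 BMDMs exposed to compound (300 nM, or a range of concentrations) for 24 h. Stained for F4/80 and CD206; % CD206+F4/80+ cells read by flow cytometry. Mean ± SEM, at least three independent experiments.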
# [10] = tested on: BMDM; test: Modulation of M2 polarization in C57BL/6J mouse BMDM cells assessed as up regulation of CD206 expression measured after 24 hrs by FACS analysis; format: functional, cell-based; summary of the method: as §4
# [11] = tested on: Mus musculus; test: Antiinflammatory activity in C57BL/6J mouse model of MOG (35 to 55 residues)/pertussis toxin/complete Freund's adjuvant-induced experimental allergic encephalomyelitis assessed as reduction in infiltration in spinal cord at 200 mg/kg, ig administered daily starting from 7 days post-immunization measured after 14 days post-immunization by LFB staining based microscopic analysis; format: functional, organism-based
# Summary of the method: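 EAE mice dosed daily in saline from day 7 were perfused with PBS and fixed in 4% PFA on day 14; spinal cords were taken. For LFB, frozen OCT sections sat 3 h in 0.1% Luxol Fast Blue at 56-60°C, were differentiated in 0.05% lithium carbonate for 10-12 s, cleared in 70% ethanol, dehydrated and mounted. For H&E, paraffin sections were stained to assess inflammation.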
# [12] = Half life in Sprague-Dawley rat at 50 mg/kg, po administered as single dose via gavage by LC/MS analysis; format: ADME, organism-based; settings: in vivo; summary of the method: as §2
# [13] = tested on: RAW264.7; test: Modulation of M2 polarization in mouse RAW264.7 cells assessed as change in Arg1 mRNA expression at 300 nM measured after 24 hrs by qRT-PCR analysis relative to control; format: functional
# Summary of the method: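 RAW264.7 cells (DMEM, 10% FBS) given 300 nM compound for 24 h; IL-4 20 ng/ml as positive control. Arg1 mRNA measured by qRT-PCR; fold change = expression in dosed group / expression in untreated control.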
# [14] = tested on: Mus musculus; test: as §1, with “Antiinflammatory activity” for “Induction of M2 polarization”, “effect on Treg cell population” for “CD206 level”, “nodes by measuring change in CD4 level” for “nodes”, “analysis” for “analysis (reference value: 6.5%)”; format: functional, organism-based
# Summary of the method: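 MOG35-55/CFA EAE mice were dosed daily in saline from day 7 and sampled between days 13 and 19. Spleens and dLNs were mechanically dissociated to single cells. CNS cells came from collagenase IV digestion and a 70%/30% Percoll gradient. Cells were surface-stained with fluorochrome antibodies, including CD4, CD11b, CD11c and MHC-II, and analysed by flow cytometry.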
# [15] = tested on: RAW264.7; test: Modulation of M2 polarization in mouse RAW264.7 cells assessed as up regulation of CD163 mRNA expression at 300 nM measured after 24 hrs by qRT-PCR analysis; format: functional, cell-based
# [16] = tested on: RAW264.7; test: Modulation of M2 polarization in mouse RAW264.7 cells assessed as up regulation of IL13 mRNA expression at 300 nM measured after 24 hrs by qRT-PCR analysis; format: functional, cell-based
# [17] = tested on: RAW264.7; test: Inhibition of LPS-induced M1 polarization in mouse RAW264.7 cells assessed as down regulation of Mcp1 mRNA expression at 300 nM measured after 24 hrs by qRT-PCR analysis relative to control; format: functional, cell-based
# Summary of the method: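 RAW264.7 cells pre-treated with LPS (50 ng/ml) for 24 h, then given 300 nM compound for 24 h. Mcp1 mRNA quantified by qRT-PCR relative to control. Mean ± SEM.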
smiles,measurement,setting,value
Cl.Cn1ncc(Cl)c1-c1ccc(C(=O)N[C@@H]2CNCC[C@H]2c2cccc(F)c2)cc1,Activity,[1],10.1%
same,Activity,[2],Active
same,Activity,[3],4.5%
same,Activity,[4],Active
same,AUC(0-inf),[5],1870 ng·h/mL
same,Activity,[6],Active
same,Activity,[7],Active
same,Tmax,[8],3.25 h
same,Activity,[9],Active
same,Activity,[10],Dose-dependent effect
same,Activity,[11],Active
same,half-life,[12],7.77 h
same,fold change (FC),[13],13.97
same,Activity,[14],inactive
same,Activity,[15],Active
same,Activity,[16],Active
same,inhibition,[17],Active

# From ChEMBL document CHEMBL4339193, “Phenotypic Screening-Based Identification of 3,4-Disubstituted Piperidine Derivatives as Macrophage M2 Polarization Modulators: An Opportunity for Treating Multiple Sclerosis” (J Med Chem, 2019)
